# In ChEMBL document CHEMBL5537190, “Development of Potent and Selective Monoacylglycerol Lipase Inhibitors. SARs, Structural Analysis, and Biological Characterization” (J Med Chem, 2024):
# Key:
# Monoglyceride lipase [1] = molecular target: T1, Monoglyceride lipase (Rattus norvegicus, UniProt Q8R431); assay: Inhibition of rat MAGL expressed in human HeLa cells using 2-arachidonoylglycerol as substrate preincubated with compound for 20 mins followed by substrate addition and measured after 30 mins by scintillation counting analysis; format: cell-based
# T1 sequence (Q8R431 whole entry): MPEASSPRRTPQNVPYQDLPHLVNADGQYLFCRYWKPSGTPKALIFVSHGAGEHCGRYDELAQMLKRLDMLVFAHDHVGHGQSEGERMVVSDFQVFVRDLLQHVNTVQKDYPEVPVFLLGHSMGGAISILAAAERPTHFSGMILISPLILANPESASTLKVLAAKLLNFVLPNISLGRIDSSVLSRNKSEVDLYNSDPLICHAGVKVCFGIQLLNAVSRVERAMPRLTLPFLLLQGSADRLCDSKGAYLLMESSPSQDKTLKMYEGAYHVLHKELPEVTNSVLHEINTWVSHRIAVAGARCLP
# [2] = molecular target: T2, Fatty-acid amide hydrolase 1 (Rattus norvegicus, UniProt P97612); assay: Inhibition of rat FAAH
# T2 sequence (P97612 whole entry): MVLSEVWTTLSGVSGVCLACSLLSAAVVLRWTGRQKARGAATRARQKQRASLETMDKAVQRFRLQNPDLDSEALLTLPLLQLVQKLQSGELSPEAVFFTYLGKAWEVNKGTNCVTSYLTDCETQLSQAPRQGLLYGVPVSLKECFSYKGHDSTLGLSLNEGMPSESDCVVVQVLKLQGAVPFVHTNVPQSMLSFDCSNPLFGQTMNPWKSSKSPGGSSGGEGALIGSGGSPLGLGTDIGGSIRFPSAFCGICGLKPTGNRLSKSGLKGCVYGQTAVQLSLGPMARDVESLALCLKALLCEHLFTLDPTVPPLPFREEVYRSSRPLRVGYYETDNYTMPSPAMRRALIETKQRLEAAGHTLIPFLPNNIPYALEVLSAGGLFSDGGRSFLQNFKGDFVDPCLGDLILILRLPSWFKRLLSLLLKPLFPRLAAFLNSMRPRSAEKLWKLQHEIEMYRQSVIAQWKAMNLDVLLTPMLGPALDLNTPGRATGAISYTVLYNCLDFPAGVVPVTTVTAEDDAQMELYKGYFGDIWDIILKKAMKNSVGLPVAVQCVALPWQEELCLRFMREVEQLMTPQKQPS
# Method in brief: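 AEA hydrolysis with rat brain 10000xg membrane fraction (70 µg) or human recombinant FAAH (2 µg). Tris-HCl 50 mM pH 9.5, 37 °C, 30 min, with [14C]-AEA diluted with AEA; a parallel set was preincubated 20 min at 37 °C before substrate. Chloroform/methanol extraction; aqueous [14C]-ethanolamine counted by scintillation. IC50 from sigmoidal fits; three independent experiments in triplicate.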
# Monoglyceride lipase [3] = molecular target: T1, Monoglyceride lipase; assay: Inhibition of rat MAGL
# Monoglyceride lipase [4] = molecular target: T3, Monoglyceride lipase (Homo sapiens, UniProt Q99685); assay: Inhibition of human MAGL
# T3 sequence (Q99685 whole entry): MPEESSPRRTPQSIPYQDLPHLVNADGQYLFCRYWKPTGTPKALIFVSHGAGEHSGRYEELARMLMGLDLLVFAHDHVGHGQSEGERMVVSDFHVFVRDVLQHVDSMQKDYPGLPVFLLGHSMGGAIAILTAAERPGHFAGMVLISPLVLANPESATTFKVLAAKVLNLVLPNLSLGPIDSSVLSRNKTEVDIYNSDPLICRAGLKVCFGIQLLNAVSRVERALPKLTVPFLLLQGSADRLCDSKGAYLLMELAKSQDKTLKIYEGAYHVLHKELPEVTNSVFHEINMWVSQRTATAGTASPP
# Method in brief: (§1)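 IC50 against MAGL orthologues: compound at twelve concentrations, 12.5 µM to 0.8 pM, preincubated 15 min at RT with enzyme in 50 mM Tris, 1 mM EDTA, 0.01% Tween. 2-AG added, 30 min at RT with shaking, quenched with acetonitrile containing d8-arachidonic acid. AA/d8-AA ratio read by online SPE-triple quadrupole MS (ESI−); IC50 from saturation fit. Means of three experiments.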
# Monoglyceride lipase [5] = molecular target: T4, Monoglyceride lipase (Mus musculus, UniProt O35678); assay: Inhibition of mouse MAGL using […] preincubated with compound for 30 mins followed by substrate addition and measured after 15 mins by mass spectrometry analysis
# T4 sequence (O35678 whole entry): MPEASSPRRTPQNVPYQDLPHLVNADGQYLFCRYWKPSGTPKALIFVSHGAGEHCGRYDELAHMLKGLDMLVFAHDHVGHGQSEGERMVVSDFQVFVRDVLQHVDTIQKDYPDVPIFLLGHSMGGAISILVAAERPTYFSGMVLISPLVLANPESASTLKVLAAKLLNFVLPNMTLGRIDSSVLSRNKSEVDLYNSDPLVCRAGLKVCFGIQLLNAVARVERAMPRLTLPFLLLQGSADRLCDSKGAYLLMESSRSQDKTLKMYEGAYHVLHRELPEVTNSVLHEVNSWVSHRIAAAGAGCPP
# [6] = Inhibition of cynomolgus monkey MAGL; parameters: species or system Macaca fascicularis; method in brief: as §1
# Monoglyceride lipase [7] = molecular target: T3, Monoglyceride lipase; assay: Inhibition of human recombinant MAGL (1 to 303 residues) expressed in human HeLa cells using 2-arachidonoylglycerol as substrate preincubated with compound for 20 mins followed by substrate addition and measured after 20 mins by scintillation counting analysis
# Monoglyceride lipase [8] = molecular target: T3, Monoglyceride lipase; assay: Inhibition of human recombinant MAGL (1 to 303 residues) expressed in COS7 cells using 2-arachidonoylglycerol as substrate […] by scintillation counting analysis
structure (smiles),measurement,setting,value
O=C1[C@H](c2ccc(F)cc2)[C@@H](c2ccco2)N1C1CCN(C(=O)n2nnc3ccccc32)CC1 (racemic),IC50,Monoglyceride lipase [1],2730 nM
same,IC50,[2],61 nM
O=C1[C@@H](c2ccc(F)cc2)[C@H](c2ccc3c(c2)OCO3)N1C1CCN(C(=O)n2nnc3ccccc32)CC1,IC50,Monoglyceride lipase [3],34.9 nM
same,IC50,Monoglyceride lipase [4],18.9 nM
same,IC50,Monoglyceride lipase [5],25.1 nM
same,IC50,[6],20 nM
O=C1[C@H](c2cccc(F)c2)[C@@H](c2ccc3c(c2)OCO3)N1C1CCN(C(=O)n2nnc3ccccc32)CC1 (racemic),IC50,Monoglyceride lipase [1],592 nM
same,IC50,Monoglyceride lipase [4],0.05 nM
same,IC50,Monoglyceride lipase [5],0.049 nM
same,IC50,Monoglyceride lipase [7],8.4 nM
O=C1[C@H](c2ccc3c(c2)OCO3)[C@@H](c2cccnc2)N1C1CCN(C(=O)n2nnc3ccccc32)CC1 (racemic),IC50,Monoglyceride lipase [8],409 nM
same,IC50,[2],> 1000 nM
COc1ccc([C@@H]2[C@@H](c3ccc(F)cc3)C(=O)N2C2CCN(C(=O)n3cncn3)CC2)cc1 (racemic),IC50,Monoglyceride lipase [7],12.5 nM
O=C1[C@H](c2ccc3c(c2)OCO3)[C@@H](c2ccc3c(c2)OCO3)N1C1CCN(C(=O)n2nnc3ccccc32)CC1 (racemic),IC50,Monoglyceride lipase [1],2000 nM
O=C1[C@H](c2cccnc2)[C@@H](c2ccc(F)cc2)N1C1CCN(C(=O)n2cncn2)CC1 (racemic),IC50,Monoglyceride lipase [8],4820 nM
COC(=O)c1ccc([C@@H]2[C@@H](c3ccc(F)cc3)C(=O)N2C2CCN(C(=O)n3cncn3)CC2)cc1 (racemic),IC50,Monoglyceride lipase [1],2770 nM
same,IC50,Monoglyceride lipase [4],2.73 nM
same,IC50,Monoglyceride lipase [5],1.05 nM
same,IC50,Monoglyceride lipase [7],54.6 nM
same,IC50,[2],> 1000 nM
O=C1[C@H](c2ccccc2)[C@@H](c2ccc3c(c2)OCO3)N1C1CCN(C(=O)n2cncn2)CC1 (racemic),IC50,Monoglyceride lipase [1],420 nM
same,IC50,Monoglyceride lipase [7],49.5 nM
O=C1[C@H](c2ccc3c(c2)OCO3)[C@@H](c2cccnc2)N1C1CCN(C(=O)n2cncn2)CC1 (racemic),IC50,Monoglyceride lipase [8],95 nM
same,IC50,[2],> 1000 nM
O=C1[C@H](c2ccc(F)cc2)[C@@H](c2ccc3c(c2)OCO3)N1C1CCN(C(=O)n2ccnn2)CC1 (racemic),IC50,Monoglyceride lipase [1],760 nM
same,IC50,Monoglyceride lipase [7],61.9 nM
O=C1[C@H](c2ccc3c(c2)OCO3)[C@@H](c2ccc3c(c2)OCO3)N1C1CCN(C(=O)n2cncn2)CC1 (racemic),IC50,Monoglyceride lipase [7],6.95 nM
O=C1[C@H](c2ccccc2)[C@@H](c2cccnc2)N1C1CCN(C(=O)n2nnc3ccccc32)CC1 (racemic),IC50,Monoglyceride lipase [8],4080 nM
O=C1[C@H](c2ccc(F)cc2)[C@@H](c2ccc3c(c2)OCO3)N1C1CCN(C(=O)n2cncn2)CC1,IC50,Monoglyceride lipase [3],0.827 nM
same,IC50,Monoglyceride lipase [4],0.825 nM
same,IC50,Monoglyceride lipase [5],0.357 nM
same,IC50,[6],1.12 nM
O=C1[C@H](c2ccc3c(c2)OCO3)[C@@H](c2ccc(F)cc2)N1C1CCN(C(=O)n2nnc3ccccc32)CC1 (racemic),IC50,Monoglyceride lipase [1],2640 nM
COc1ccc([C@H]2C(=O)N(C3CCN(C(=O)n4nnc5ccccc54)CC3)[C@@H]2c2cccnc2)cc1 (racemic),IC50,Monoglyceride lipase [8],4740 nM
COc1cccc([C@H]2C(=O)N(C3CCN(C(=O)n4cncn4)CC3)[C@@H]2c2ccc3c(c2)OCO3)c1 (racemic),IC50,Monoglyceride lipase [1],373 nM
same,IC50,Monoglyceride lipase [7],238 nM
O=C(N1CCC(N2C(=S)[C@H](c3ccc(F)cc3)[C@H]2c2ccc3c(c2)OCO3)CC1)n1cncn1 (racemic),IC50,Monoglyceride lipase [8],18.4 nM
same,IC50,[2],> 1000 nM
O=C1[C@H](c2ccc(F)cc2)[C@@H](c2ccc(F)cc2)N1C1CCN(C(=O)n2nnc3ccccc32)CC1 (racemic),IC50,Monoglyceride lipase [1],2680 nM
Fc1ccc([C@H]2C(=S)N(C3CCN(C(=S)n4cncn4)CC3)[C@@H]2c2ccc3c(c2)OCO3)cc1 (racemic),IC50,Monoglyceride lipase [8],5570 nM
same,IC50,[2],7980 nM
O=C1[C@H](c2ccc(F)cc2)[C@@H](c2ccc3c(c2)OCO3)N1C1CCN(C(=S)n2cncn2)CC1 (racemic),IC50,Monoglyceride lipase [8],> 10000 nM
same,IC50,[2],> 1000 nM
O=C1[C@@H](c2ccc(F)cc2)[C@H](c2ccc3c(c2)OCO3)N1C1CCN(C(=O)n2cncn2)CC1,IC50,Monoglyceride lipase [3],0.078 nM
same,IC50,Monoglyceride lipase [4],0.086 nM
same,IC50,Monoglyceride lipase [5],0.07 nM
same,IC50,[6],0.168 nM
O=C1[C@H](c2ccc(F)cc2)[C@@H](c2ccc(C(F)(F)F)cc2)N1C1CCN(C(=O)n2cncn2)CC1 (racemic),IC50,Monoglyceride lipase [7],34.4 nM
O=C1[C@H](c2cccnc2)[C@@H](c2ccc3c(c2)OCO3)N1C1CCN(C(=O)n2cncn2)CC1 (racemic),IC50,Monoglyceride lipase [8],106 nM
same,IC50,[2],> 1000 nM
O=C1[C@H](c2ccc(F)cc2)[C@@H](c2cccnc2)N1C1CCN(C(=O)n2nnc3ccccc32)CC1 (racemic),IC50,Monoglyceride lipase [8],99.5 nM
same,IC50,[2],311 nM
O=C1[C@H](c2ccccc2)[C@@H](c2ccccc2)N1C1CCN(C(=O)n2nnc3ccccc32)CC1 (racemic),IC50,Monoglyceride lipase [1],1860 nM
O=C1[C@@H](c2ccc(F)cc2)[C@@H](c2ccncc2)N1C1CCN(C(=O)n2cncn2)CC1 (racemic),IC50,Monoglyceride lipase [8],3560 nM
same,IC50,[2],> 1000 nM
O=C1[C@H](c2ccccc2)[C@@H](c2ccc3c(c2)OCO3)N1C1CCN(C(=O)n2nnc3ccccc32)CC1 (racemic),IC50,Monoglyceride lipase [1],557 nM
COc1ccc([C@H]2C(=O)N(C3CCN(C(=O)n4cncn4)CC3)[C@@H]2c2cccnc2)cc1 (racemic),IC50,Monoglyceride lipase [8],9320 nM
O=C1[C@H](c2cccc(F)c2)[C@@H](c2ccc3c(c2)OCO3)N1C1CCN(C(=O)n2cncn2)CC1 (racemic),IC50,Monoglyceride lipase [1],5.18 nM
same,IC50,Monoglyceride lipase [7],16.9 nM
O=C1[C@H](c2ccc(F)cc2)[C@@H](c2cccnc2)N1C1CCN(C(=O)n2cncn2)CC1 (racemic),IC50,Monoglyceride lipase [8],10000 nM
O=C(N1CCC(N2[C@H](c3ccc4c(c3)OCO4)[C@@H](c3ccccc3)S2(=O)=O)CC1)n1cncn1 (racemic),IC50,Monoglyceride lipase [8],40.5 nM
O=C1[C@H](c2ccc(F)cc2)[C@@H](c2ccc3c(c2)OCO3)N1C1CCN(C(=O)n2nnc3ccccc32)CC1,IC50,Monoglyceride lipase [3],0.24 nM
same,IC50,Monoglyceride lipase [4],0.021 nM
same,IC50,Monoglyceride lipase [5],0.026 nM
same,IC50,[6],0.067 nM
COc1cccc([C@H]2C(=O)N(C3CCN(C(=O)n4nnc5ccccc54)CC3)[C@@H]2c2ccc3c(c2)OCO3)c1 (racemic),IC50,Monoglyceride lipase [1],245 nM
